Assay results taken from ChEMBL document CHEMBL1157903, “Synthesis and structure-activity relationships of 2-aryl-4-oxazolylmethoxy benzylglycines and 2-aryl-4-thiazolylmethoxy benzylglycines as novel, potent PPARalpha selective activators- PPARalpha and PPARgamma selectivity modulation” (Bioorg Med Chem Lett, 2010).

What was measured:
[1] = molecular target: T1, Peroxisome proliferator-activated receptor alpha (Homo sapiens, UniProt Q07869); experiment: Agonist activity against human Gal4-fussed PPARalpha in HEK293 cells by luciferase reporter gene assay; type: functional, cell-based
T1 sequence (Q07869 whole entry): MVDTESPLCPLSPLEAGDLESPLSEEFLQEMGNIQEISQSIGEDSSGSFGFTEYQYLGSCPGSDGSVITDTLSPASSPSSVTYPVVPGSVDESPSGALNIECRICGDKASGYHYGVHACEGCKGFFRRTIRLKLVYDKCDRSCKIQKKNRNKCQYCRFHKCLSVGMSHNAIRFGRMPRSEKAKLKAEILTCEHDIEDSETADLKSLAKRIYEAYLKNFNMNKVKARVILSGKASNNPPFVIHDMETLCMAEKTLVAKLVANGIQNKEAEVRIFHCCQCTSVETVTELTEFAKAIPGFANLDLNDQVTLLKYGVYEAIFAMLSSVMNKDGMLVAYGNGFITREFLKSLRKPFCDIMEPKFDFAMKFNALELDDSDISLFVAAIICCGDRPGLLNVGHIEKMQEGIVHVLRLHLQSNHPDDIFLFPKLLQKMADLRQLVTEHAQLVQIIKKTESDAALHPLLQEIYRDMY
How it was run: (§1)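 Transactivation assay in HEK293 cells with a luciferase reporter. After cell lysis, luciferin is added and luminescence is read. EC50 is the ligand concentration giving half-maximal fold induction. Maximal efficacy is expressed as % of standards, with fenofibrate at 100 µM = 100% for PPARα and rosiglitazone at 1 µM = 100% for PPARγ. Data are normalized to known agonists at 1 µM.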

[2] = molecular target: T2, Peroxisome proliferator-activated receptor alpha (Homo sapiens) (UniProt Q07869); experiment: Agonist activity against human Gal4-fussed PPARalpha by luciferase reporter gene assay relative to finofibrate; type: functional
T2 sequence (whole entry): T1 sequence (Q07869 whole entry)
How it was run: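 Gal4-fused human PPARα transactivation in HEK293 cells with a luciferase reporter, read as luminescence after cell lysis and luciferin addition. EC50 is the ligand concentration (µM) giving half-maximal fold induction. Maximal efficacy is expressed as a percentage of fenofibrate at 100 µM (set as 100%). Intrinsic activity is the response at 1 µM as a percentage of the standard at 1 µM.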

[3] = molecular target: T3, Peroxisome proliferator-activated receptor gamma (Homo sapiens, UniProt P37231); experiment: Agonist activity against human Gal4-fussed PPARgamma in HEK293 cells by luciferase reporter gene assay; type: functional, cell-based; how it was run: as §1
T3 sequence (P37231 whole entry): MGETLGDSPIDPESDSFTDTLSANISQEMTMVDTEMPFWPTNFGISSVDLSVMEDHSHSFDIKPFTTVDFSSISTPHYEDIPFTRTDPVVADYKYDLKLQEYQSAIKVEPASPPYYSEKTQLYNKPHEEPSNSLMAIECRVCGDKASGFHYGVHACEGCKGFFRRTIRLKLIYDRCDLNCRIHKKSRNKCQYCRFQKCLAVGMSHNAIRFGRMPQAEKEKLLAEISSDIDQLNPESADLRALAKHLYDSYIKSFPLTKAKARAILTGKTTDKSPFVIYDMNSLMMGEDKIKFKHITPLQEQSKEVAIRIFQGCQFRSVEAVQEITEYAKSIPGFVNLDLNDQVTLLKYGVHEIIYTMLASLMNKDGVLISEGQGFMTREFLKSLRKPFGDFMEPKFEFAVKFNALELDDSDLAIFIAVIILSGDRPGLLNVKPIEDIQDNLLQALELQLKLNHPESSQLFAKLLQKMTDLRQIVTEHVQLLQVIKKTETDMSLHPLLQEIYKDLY

[4] = molecular target: T4, Peroxisome proliferator-activated receptor gamma (Homo sapiens) (UniProt P37231); experiment: Agonist activity against human Gal4-fussed PPARgamma by luciferase reporter gene assay relative to rosiglitazone
T4 sequence (whole entry): T3 sequence (P37231 whole entry)

[5] = Agonist activity at hamster PPARalpha; type: functional, Cricetulus griseus
Hamster [6] = experiment: Antidyslipidemic activity in hamster assessed as decrease in HDL level at 10 mg/kg, po; type: functional, Cricetinae; parameters: scale not given: the % may be the effect or the level left
How it was run: (§2)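 Hamsters kept on high-fat diet for 2 weeks, then dosed 10 mg/kg by oral gavage once daily for 21 days (n = 8). Vehicle: 5% cremophor, 10% NMP, 5% EtOH, 80% water. HDL-c and TG measured at study end. Statistics by Dunnett test, p < 0.05.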

Hamster [7] = experiment: Antidyslipidemic activity in hamster assessed as decrease in triglyceride level at 10 mg/kg, po; type: functional, Cricetinae; parameters: scale not given: the % may be the effect or the level left; how it was run: as §2
Cricetulus griseus = organism: Cricetulus griseus; experiment: Agonist activity at hamster PPARalpha relative to fenofibrate; type: functional
[8] = Volume of distribution at steady state Sprague-Dawley rat at 5 mg/kg, iv and 10 mg/kg, po; type: ADME, organism-based; conditions: in vivo, read-out: Vdss
How it was run: (§3)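 Male Sprague-Dawley rats (n = 2) given 5 mg/kg IV and 10 mg/kg PO. Vehicle: 10% NMP, 20% PEG-400, 70% potassium phosphate buffer.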

[9] = Clearance in Sprague-Dawley rat at 5 mg/kg, iv and 10 mg/kg, po; type: ADME, organism-based; conditions: in vivo; how it was run: as §3
[10] = Half life in Sprague-Dawley rat at 5 mg/kg, iv and 10 mg/kg, po; type: ADME, organism-based; conditions: in vivo; how it was run: as §3
[11] = Mean retention time in Sprague-Dawley rat at 5 mg/kg, iv and 10 mg/kg, po; type: ADME, organism-based; conditions: in vivo; how it was run: as §3
Hamster [12] = experiment: Induction of PDK4 mRNA level in hamster liver at 10 mg/kg, po after 6 hrs relative to fenofibrate; type: functional, Cricetinae
How it was run: (§4)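 Single oral dose of 10 mpk in hamsters, with fenofibrate reference at 100 mpk. Liver PDK4 and HD mRNA measured at 6 h post-dose. Values expressed relative to fenofibrate, set as 100%.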

Hamster [13] = experiment: Induction of hydrase mRNA level in hamster liver at 10 mg/kg, po after 6 hrs relative to fenofibrate; type: functional, Cricetinae; how it was run: as §4
[14] = Drug level in hamster liver at 10 mg/kg, po; type: ADME, organism-based; parameters: dose 10 mg/kg, route oral; conditions: cricetinae, in vivo, read-out: Drug uptake
How it was run: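 High-fat-fed hamsters (2 weeks on diet), 10 mg/kg po once daily for 21 days (n = 8). Vehicle: 5% cremophor/10% NMP/5% EtOH/80% water. Liver drug level taken 1 h post-dose in the fed state.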

[15] = Drug level in hamster plasma at 10 mg/kg, po; type: ADME, organism-based; parameters: dose 10 mg/kg, route oral; conditions: cricetinae, in vivo, read-out: Drug uptake
How it was run: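 High-fat-fed hamsters (2 weeks on diet), 10 mg/kg po once daily for 21 days (n = 8). Vehicle: 5% cremophor/10% NMP/5% EtOH/80% water. Plasma drug level taken in the fasted state at 18 h post-dose.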

[16] = Oral bioavailability in Sprague-Dawley rat at 10 mg/kg; type: ADME, organism-based; conditions: in vivo
How it was run: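 Male Sprague-Dawley rats (n = 2). Oral dose 10 mg/kg, with 5 mg/kg IV for comparison. Vehicle: 10% NMP, 20% PEG-400, 70% potassium phosphate buffer.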

Row | Compound | EC50 [1] [nM] | Emax [2] [%] | EC50 [3] [nM] | Emax [4] [%] | further results
1 | Cc1ccc(F)c(OC(=O)N(CC(=O)O)[C@@H](C)c2cccc(OCc3coc(-c4ccc(Cl)cc4)n3)c2)c1 | 471 | 56 | 710 | 58 | 
2 | COC(=O)N(CC(=O)O)Cc1cccc(OCc2coc(-c3ccccc3)n2)c1 | 1230 | 105 | > 25000 |  | 
3 | COC(=O)N(CC(=O)O)Cc1cccc(OCc2nc(-c3ccc(Cl)cc3)oc2C)c1 |  | 79 |  | 82 | Activity (Hamster [6]): 20%; Activity (Hamster [7]): 77%; Vd [8]: 0.7 L/kg; clearance [9]: 4.3 mL/min/kg; half-life [10]: 3.2 h; MRT [11]: 2.8 h; Activity (Hamster [12]): 230%; Activity (Hamster [13]): 277%; Emax (Cricetulus griseus): 83%
4 | COc1cc(OC(=O)N(CC(=O)O)[C@@H](C)c2cccc(OCc3coc(-c4ccc(Cl)cc4)n3)c2)ccc1F | 51 | 64 | 1440 | 74 | 
5 | COC(=O)N(CC(=O)O)Cc1cccc(OCc2csc(-c3ccc(Cl)cc3)n2)c1 | 90 | 90 | 4690 | 35 | 
6 | COC(=O)N(CC(=O)O)Cc1cccc(OCc2coc(-c3ccc(C(F)(F)F)cc3)n2)c1 | 68 | 74 | 4810 | 34 | 
7 | COC(=O)N(CC(=O)O)[C@@H](C)c1cccc(OCc2coc(-c3ccc(C)cc3)n2)c1 | 87 | 87 | 20700 | 130 | 
8 | COC(=O)N(CC(=O)O)Cc1cccc(OCc2coc(-c3ccc(F)c(Cl)c3)n2)c1 | 395 | 97 | 6390 | 54 | 
9 | COC(=O)N(CC(=O)O)Cc1cccc(OCc2csc(-c3cccc(Cl)c3)n2)c1 | 1450 | 117 | 4020 | 54 | 
10 | COC(=O)N(CC(=O)O)Cc1cccc(OCc2csc(-c3ccccc3Cl)n2)c1 | > 2500 |  | 5040 | 55 | 
11 | COC(=O)N(CC(=O)O)[C@@H](C)c1cccc(OCc2coc(-c3ccc(Cl)cc3)n2)c1 | 73 | 65 | > 8300 | 189 | 
12 | COC(=O)N(CC(=O)O)Cc1cccc(OCc2coc(-c3cccc(C)c3)n2)c1 | 451 | 92 | > 25000 |  | 
13 | COC(=O)N(CC(=O)O)Cc1cccc(OCc2csc(-c3ccccc3)n2)c1 | 304 | 70 | > 25000 |  | 
14 | COC(=O)N(CC(=O)O)Cc1cccc(OCc2csc(-c3ccc(C(F)(F)F)cc3)n2)c1 | 46.6 | 73 | 3440 | 73 | EC50 [5]: 811 nM; Activity (Hamster [6]): 52%; Activity (Hamster [7]): 72%; concentration [14]: 86.8 µM; Vd [8]: 0.3 L/kg; clearance [9]: 0.5 mL/min/kg; half-life [10]: 7.9 h; MRT [11]: 6 h; bioavailability [16]: 75%; Activity (Hamster [12]): 308%; Activity (Hamster [13]): 126%; Emax (Cricetulus griseus): 65%
15 | Cc1cccc(OC(=O)N(CC(=O)O)[C@@H](C)c2cccc(OCc3coc(-c4ccc(Cl)cc4)n3)c2)c1 | 22 | 62 | 571 | 83 | 
16 | COC(=O)N(CC(=O)O)Cc1cccc(OCc2coc(-c3ccc(C)cc3)n2)c1 | 29.9 | 85 | 15600 | 94 | 

Continued by falling EC50 [1], values first:

Row | EC50 [1] [nM] | Emax [2] [%] | EC50 [3] [nM] | Emax [4] [%] | Compound | further results
17 | 1090 | 78 | > 25000 |  | COC(=O)N(CC(=O)O)Cc1cccc(OCc2coc(-c3ccc(F)cc3F)n2)c1 | 
18 | 235 | 88 | > 25000 |  | COC(=O)N(CC(=O)O)Cc1cccc(OCc2coc(-c3ccc(F)cc3)n2)c1 | 
19 | 145 | 53 | 1690 | 43 | C[C@@H](c1cccc(OCc2coc(-c3ccc(Cl)cc3)n2)c1)N(CC(=O)O)C(=O)Oc1ccccc1 | 
20 | 66 | 69 | 970 | 62 | COc1ccc(OC(=O)N(CC(=O)O)[C@@H](C)c2cccc(OCc3coc(-c4ccc(Cl)cc4)n3)c2)cc1 | 
21 | 64 | 78 | 9190 | 46 | COC(=O)N(CC(=O)O)Cc1cccc(OCc2coc(-c3ccc(Cl)cc3)n2)c1 | EC50 [5]: 979 nM; Activity (Hamster [6]): 44%; Activity (Hamster [7]): 84%; concentration [14]: 83.8 µM; concentration [15]: 72.9 µM; Vd [8]: 0.2 L/kg; clearance [9]: 0.7 mL/min/kg; half-life [10]: 4.6 h; MRT [11]: 10.7 h; bioavailability [16]: 75%; Activity (Hamster [12]): 505%; Activity (Hamster [13]): 192%; Emax (Cricetulus griseus): 84%
22 | 41.8 | 71 | 9290 | 84 | COC(=O)N(CC(=O)O)Cc1cccc(OCc2csc(-c3ccc(C)cc3)n2)c1 | 
23 | 13 | 69 | 772 | 95 | COc1cccc(OC(=O)N(CC(=O)O)[C@@H](C)c2cccc(OCc3coc(-c4ccc(Cl)cc4)n3)c2)c1 | EC50 [5]: 66 nM; Activity (Hamster [6]): 39%; Activity (Hamster [7]): 49%; Emax (Cricetulus griseus): 71%
